Results of several laboratories.
Protocols differ between the studies behind these lines.
EGFR A750P/del747-749: Epidermal growth factor receptor (EGFR, Homo sapiens, UniProt P00533, A750P/del747-749)
EGFR del746-750: Epidermal growth factor receptor (EGFR, Homo sapiens, UniProt P00533, del746-750)
EGFR T790M: Epidermal growth factor receptor (EGFR, Homo sapiens, UniProt P00533, T790M)
EGFR L858R/T790M: Epidermal growth factor receptor (EGFR, Homo sapiens, UniProt P00533, L858R/T790M)
EGFR L861Q: Epidermal growth factor receptor (EGFR, Homo sapiens, UniProt P00533, L861Q)
EGFR del747-750/T751S: Epidermal growth factor receptor (EGFR, Homo sapiens, UniProt P00533, del747-750/T751S)
EGFR: Epidermal growth factor receptor (EGFR, Homo sapiens, UniProt P00533)
EGFR del747-752/P753S: Epidermal growth factor receptor (EGFR, Homo sapiens, UniProt P00533, del747-752/P753S)
EGFR L858R: Epidermal growth factor receptor (EGFR, Homo sapiens, UniProt P00533, L858R)
EGFR del752-759: Epidermal growth factor receptor (EGFR, Homo sapiens, UniProt P00533, del752-759)

SMILES | target | observed | technique | tested at | remaining binding [%]
c1cncc(-c2cccc(Nc3nccc(NC4CCCCC4)n3)c2)c1 | EGFR A750P/del747-749 | binding | competition with immobilised ligand | 10 µM | 36
O=C(c1ccc(Nc2ncc(Cl)c(-c3cc4ccccc4s3)n2)cc1)N1CCC(N2CCCC2)CC1 | EGFR del746-750 | binding | competition with immobilised ligand | 1 µM | 79
COc1ncc2cc3ccccc3nc2c1C#N | EGFR T790M | cell-free assay | competition with immobilised ligand | 5 µM | 100
O=C(c1ccc(Nc2nccc(-c3cc4ccccc4s3)n2)cc1)N1CCC(N2CCCC2)CC1 | EGFR L858R/T790M | binding | competition with immobilised ligand | 1 µM | 58
CN1CCN(c2ccc(Nc3nccc(-c4ccccc4)n3)cc2C(F)(F)F)CC1 | EGFR L861Q | binding |  | 10 µM | 94
O=C(Nc1cccnn1)N1CC(C/C=C/c2cncc(Oc3ccc(C(F)(F)F)cn3)n2)C1 | EGFR del747-750/T751S | cell-free assay | competition with immobilised ligand | 1 µM | 100
N[C@@H]1CCN(c2nccc(-c3cnn4ncccc34)n2)C1 | EGFR L858R/T790M | binding |  | 1 µM | 100
O=C(Nc1ccc(Oc2ccc(F)cc2)cc1)N1CCc2ncccc2[C@H]1c1ccc(F)cc1 | EGFR T790M | cell-free assay | competition with immobilised ligand | 1 µM | 87
CC(C)(C)c1ccc(-c2nc(CBr)nn2-c2cccc(O)c2)cc1 | EGFR | cell-free assay | competition with immobilised ligand | 10 µM | 85
CN(C)C(=O)Cn1cc(-c2nc([C@@](C)(c3ccc(-c4cnc(N)nc4)cc3)C3CC3)no2)cn1 | EGFR | cell-free assay | competition with immobilised ligand | 1 µM | 93
CN1CCN(c2ccc(Nc3nccc(-c4cccc([N+](=O)[O-])c4)n3)cc2C(F)(F)F)CC1 | EGFR del746-750 | binding |  | 10 µM | 34
O=C(NCCCN1CCOCC1)c1ccc(Nc2ncc(Cl)c(-c3ccc(Cl)s3)n2)cc1 | EGFR L861Q | binding | competition with immobilised ligand | 1 µM | 100
Nc1ncc2c(n1)-c1c([nH]c3ccc(C#CC4CC4)cc13)CCCC2 | EGFR del747-752/P753S | binding | competition with immobilised ligand | 1 µM | 56
NS(=O)(=O)c1cc(NC(=O)C2(c3ccccc3Cl)CC2)ccc1Oc1cccc(Cl)c1 | EGFR del747-752/P753S | cell-free assay | competition with immobilised ligand | 1 µM | 57
COc1cnc(Nc2cccc(S(N)(=O)=O)c2)nc1N1CCN(c2ccccc2)C(=O)C1 | EGFR del747-752/P753S | binding | competition with immobilised ligand | 1 µM | 75
C[C@@H](c1cccc(C#N)c1)n1cc(Cl)cc(C(N)=O)c1=N | EGFR del746-750 | cell-free assay | competition with immobilised ligand | 1 µM | 93
CCN1CCN(Cc2ccc(C(=O)Nc3ccc(C)c(Oc4ccc5c(c4)CC(=O)N5)c3)cc2C(F)(F)F)CC1 | EGFR L861Q | binding | competition with immobilised ligand | 1 µM | 77

SMILES | target | observed | technique | tested at | remaining binding [%]
CCN(CC)Cc1cc(Nc2ccnc3cc(Cl)ccc23)ccc1O | EGFR | cell-free assay | competition with immobilised ligand | 0.1 µM | 100
Cc1cnc(Nc2ccc(C(=O)N3CCC(N4CCCC4)CC3)cc2)nc1-c1cc2ccccc2s1 | EGFR L858R | binding | competition with immobilised ligand | 1 µM | 72
c1ccc(N2CCN(Cc3nc4ccccc4[nH]3)CC2)nc1 | EGFR T790M | cell-free assay | competition with immobilised ligand | 1 µM | 99
O=C(c1ccc(Nc2ncc(Cl)c(-c3ccc(Cl)s3)n2)cc1)N1CCC(N2CCCC2)CC1 | EGFR L858R/T790M | binding | competition with immobilised ligand | 1 µM | 49
CNC(=O)[C@@H]1CC[C@@H](n2c(-c3ccc4cnccc4c3)nc3ccc(C(=O)NCc4cccc(C(N)=O)c4)cc32)C1 | EGFR L858R | binding | competition with immobilised ligand | 1 µM | 100
CN(CCCC(F)(F)F)c1nccc(-c2cnn3ncccc23)n1 | EGFR L858R | binding |  | 1 µM | 85
O=C(Nc1c[nH]nc1C(=O)NC1CCNCC1)c1cc(F)cc(F)c1 | EGFR del746-750 | binding | competition with immobilised ligand | 1 µM | 100
c1cnn2ncc(-c3ccnc(N4CCC45COC5)n3)c2c1 | Epidermal growth factor receptor (EGFR, Homo sapiens, UniProt P00533, G719C) | binding |  | 1 µM | 100
COc1cnc(Nc2cccc(S(N)(=O)=O)c2)nc1N1CCN(c2ccccc2)CC1 | EGFR del752-759 | binding | competition with immobilised ligand | 1 µM | 94
CC1CCCN1c1nccc(-c2cnn3ncccc23)n1 (stereo not shown) | EGFR del752-759 | binding |  | 1 µM | 100
CC(=O)N1CCC(c2ccc(C(=O)NC(=N)N)cc2C(F)(F)F)CC1 | EGFR del747-750/T751S | cell-free assay | competition with immobilised ligand | 1 µM | 100
COc1ccnn2ncc(-c3ccnc(N(C)C)n3)c12 | EGFR L858R | binding |  | 1 µM | 100
O=C(NCC1CCOCC1)c1n[nH]cc1NC(=O)c1c(F)cccc1F | Epidermal growth factor receptor (EGFR, Homo sapiens, UniProt P00533, G719S) | binding | competition with immobilised ligand | 1 µM | 100
C[C@H]1CCN(c2nccc(-c3cnn4ncccc34)n2)C1 | EGFR | binding |  | 1 µM | 100
Cc1noc([C@H]2C[C@@H](c3ccc(C(F)(F)F)cc3)CN(C(=O)N3CCS(=O)(=O)C3)C2)n1 | EGFR del747-752/P753S | cell-free assay | competition with immobilised ligand | 1 µM | 78
O=C(NCCCN1CCOCC1)c1ccc(Nc2nccc(-c3cc4ccccc4s3)n2)cc1 | EGFR A750P/del747-749 | binding | competition with immobilised ligand | 1 µM | 100
CN(C)c1nccc(-c2cnn3ncccc23)n1 | EGFR L861Q | binding |  | 1 µM | 90
